Laboratory results taken from ChEMBL document CHEMBL1131079, “Synthesis and evaluation of 2-amino-9-(3-hydroxymethyl-4-alkoxycarbonyloxybut-1-yl)purines as potential prodrugs of penciclovir” (J Med Chem, 1998).
In brackets after ≈: the same amount, converted by molar mass.

What was measured:
[1] = Half-life by the HPLC using a C18 reversed-phase column at pH 1.2 (HC/NaCl buffer) and 37 degree C.; type: ADME; details: HCl/NaCl buffer
In short: (§1)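 Compound at 125 μM final (from 2.5 mM stock) incubated at 37 °C in HCl/NaCl buffer pH 1.2 or sodium phosphate buffer pH 6.0, 7.4 or 8.0. Aliquots taken at intervals were diluted into 0.1 M phosphate pH 7.0 and run isocratically on a C18 column with 0.1% phosphoric acid/MeCN eluents. Half-life calculated from remaining parent concentration.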

Mus musculus = organism: Mus musculus; experiment: The total amount of penciclovir recovered in the urine over a 48-h period was determined by HPLC using a C18 reversed-phase column in mouse.; type: ADME, organism-based; details: in vivo
In short: (§2)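 Urine collected 48 h in metabolic cages over sodium azide, then filtered. Penciclovir quantified by C18 HPLC with a three-step phosphoric acid/MeCN gradient, UV 248 nm. Result expressed as total urinary penciclovir, % of dose.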

Rattus norvegicus = organism: Rattus norvegicus; experiment: The total amount of penciclovir recovered in the urine over a 48-h period was determined by HPLC using a C18 reversed-phase column in rat.; type: ADME, organism-based; details: in vivo; in short: as §2
[2] = Half-life by the HPLC using a C18 reversed-phase column at pH 8..0(sodium phosphate buffer) and 37 degree C.; type: ADME; in short: as §1
Human alphaherpesvirus 1 = experiment: Compound was tested for in vitro antiviral activity against herpes viruses of type 1 (HSV-1,KOS strain) (concentration required to reduce the OD value by 50% of the virus infected control); type: functional, organism-based
In short: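 Dye-uptake assay. Vero cells (10⁵ cells/mL) in EMEM with 5% FBS were infected with HSV-1 KOS at 100 PFU/well. After 1 h adsorption, serial 3-fold compound dilutions from 125 μM were added in quadruplicate. After 48 h at 37 °C, neutral red uptake was eluted and read at 550 nm. EC50 derived by quantal probit analysis against virus and cell controls.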

[3] = Half-life by the HPLC using a C18 reversed-phase column at pH 7.4(sodium phosphate buffer) and 37 degree C.; type: ADME; in short: as §1
[4] = Solubility at 20 degree C was determined by the comparison of th UV absorbance of the saturated solution of each compound at 290 nm with that of the standard curve.
Vero = experiment: Compound was tested for cytotoxicity in Vero cells (concentration required to reduce the OD value by 50% of the control); type: functional; details: Chlorocebus sabaeus
In short: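 Vero cells (ATCC) seeded at 5 × 10³ cells/well and grown 24 h in EMEM, then exposed to a range of compound concentrations for 3 days at 37 °C, 5% CO₂. MTT added for a further 4 h, formazan dissolved in DMSO, OD read at 540 nm. CC50 is the concentration giving 50% OD reduction versus control. Quadruplicate wells, experiment repeated twice.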

[5] = Half-life by the HPLC using a C18 reversed-phase column at pH 6.0 (sodium phosphate buffer) and 37 degree C.; type: ADME; in short: as §1

Row | Structure (SMILES) | half-life [1] [days] | Urinary penciclovir recovery over 48 h (% of dose) (Mus musculus) [%] | urinary penciclovir recovery, % of dose (Rattus norvegicus) [%] | half-life [2] [days] | EC50 (Human alphaherpesvirus 1) [µM] | half-life [3] [days] | solubility at 0.29 µM [4] [mg/mL] | half-life [5] [days] | CC50 (Vero) [µM]
1 | CCOC(=O)OCC(CO)CCn1cnc2cnc(N)nc21 (configuration not stated) | 35 | 50 | 40 | 3 | > 125 | 7 | 20 (≈ 64.7 mM) | 112 | > 500
2 | CC(C)COC(=O)OCC(CO)CCn1cnc2cnc(N)nc21 (configuration not stated) | 28 | 38 | 37 | 8 | > 125 | 17 | 1.5 (≈ 4.45 mM) | 87 | > 500
3 | COC(=O)OCC(CO)CCn1cnc2cnc(N)nc21 (configuration not stated) | 23 | 45 | 39 | 0.5 | > 125 | 1 | 14.1 (≈ 47.7 mM) | 18 | > 500
4 | CC(=O)OCC(CCn1cnc2cnc(N)nc21)COC(C)=O [FAMCICLOVIR] |  | 48 | 40 |  | > 125 |  |  |  | > 500

Second part, led by results:

Row | half-life [1] [days] | Urinary penciclovir recovery over 48 h (% of dose) (Mus musculus) [%] | urinary penciclovir recovery, % of dose (Rattus norvegicus) [%] | half-life [2] [days] | EC50 (Human alphaherpesvirus 1) [µM] | half-life [3] [days] | solubility at 0.29 µM [4] [mg/mL] | half-life [5] [days] | Structure (SMILES) | CC50 (Vero) [µM]
5 | 24 | 51 | 40 | 6 | > 125 | 11 | 5.6 (≈ 15.9 mM) | 65 | CC(C)CCOC(=O)OCC(CO)CCn1cnc2cnc(N)nc21 (configuration not stated) | 357
6 | 29 | 51 | 34 | 4 | > 125 | 10 | 68 (≈ 210 mM) | 89 | CCCOC(=O)OCC(CO)CCn1cnc2cnc(N)nc21 (configuration not stated) | > 500
7 | 88 | 53 | 40 | 26 | > 125 | 61 | 139 (≈ 429 mM) | > 200 | CC(C)OC(=O)OCC(CO)CCn1cnc2cnc(N)nc21 (configuration not stated) | > 500
8 | 25 | 47 | 38 | 5 | > 125 | 7 | 4.2 (≈ 12 mM) | 17 | CCCCCOC(=O)OCC(CO)CCn1cnc2cnc(N)nc21 (configuration not stated) | > 500
9 |  | 27 | 15 | 0.07 | > 125 | 0.12 |  | 2.6 | Nc1ncc2ncn(CCC3COC(=O)OC3)c2n1 | > 500
10 | 29 | 38 | 41 | 5 | > 125 | 11 | 15 (≈ 44.5 mM) | 74 | CCCCOC(=O)OCC(CO)CCn1cnc2cnc(N)nc21 (configuration not stated) | > 500
11 |  | 3 | 9 |  | 8.65 |  |  |  | Nc1nc2c(ncn2CCC(CO)CO)c(=O)[nH]1 [PENCICLOVIR] | > 500
